Source: PubChem
HTRA1 inhibitor: HTRA1 serine protease inhibitors, primary screen, biochemical, fluorescence polarization, HTS; inhibition, % at 5.96 µM; recombinant HTRA1, FP-rhodamine activity-based probe; 0.5% of 340,000 active; Q92743; in the data active = inhibition above about 36%;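 note: 0% = enzyme with DMSO and 100% = wells lacking enzyme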
Target sequence (Q92743 whole entry, looked up): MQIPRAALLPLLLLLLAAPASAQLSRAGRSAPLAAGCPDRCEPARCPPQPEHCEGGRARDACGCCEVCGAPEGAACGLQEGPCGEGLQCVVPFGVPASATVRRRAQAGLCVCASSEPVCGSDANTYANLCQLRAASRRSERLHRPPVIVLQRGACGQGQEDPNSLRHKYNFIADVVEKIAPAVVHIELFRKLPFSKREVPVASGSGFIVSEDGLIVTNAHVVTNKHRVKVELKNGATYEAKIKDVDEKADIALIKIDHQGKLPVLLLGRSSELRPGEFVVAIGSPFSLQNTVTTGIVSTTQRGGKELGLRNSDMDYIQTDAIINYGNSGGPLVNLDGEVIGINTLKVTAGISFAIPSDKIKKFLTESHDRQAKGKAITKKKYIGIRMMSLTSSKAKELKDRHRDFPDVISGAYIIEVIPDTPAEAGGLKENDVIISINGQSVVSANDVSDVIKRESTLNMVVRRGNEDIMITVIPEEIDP
DDE Tn7 FP inh: inhibitors of Tn7 peptide binding to fibrin DD(E), primary screen, biochemical, fluorescence polarization, human fibrin, Tn7 probe; Fibrinogen beta chain (Homo sapiens), P02675; FP displacement of FITC-Tn7 peptide from fibrin DD(E); 0% = median of compound wells per plate; inhibition, % at 8.3 µM; 0.13% of 370,000 active; AID 720508, 2013;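 active = inhibition above the mean of compounds falling within the control limits plus 3 SD of them, cut at about 14% in these data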;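 note: 0% = plate median of compound wells and 100% = 10 µM Aha-Tn7 peptide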
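System: human fibrin DD(E); quantity: Fibrin-DD(E) at 2 µM final; also added: fluorescent Tn7 probe at 0.1 µM; compound dosing: single nominal test concentration of 8.3 µM per compound; schedule: 10 min preincubation, 3 h with tracer, room temperature; detection: fluorescence polarization of the labelled Tn7 tracer; repeats: one replicate per compound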
SIAE primary: human SIAE inhibitors, primary screen, biochemical, fluorescence polarization, FP-Rh probe, 1536-well HTS. 0.69% of 370,000 active. inhibition, % at 9.66 µM. SIAE FP-Rh probe binding;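 active = inhibition above a cutoff: mean of compounds within the control limits plus 3 SD of those, cut at about 17% in these data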;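 note: 0% = plate median of compound wells and 100% = probe without SIAE protein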
TCR CD3 inh: inhibitors of human TCR-CD3 interaction, primary screen, biochemical, fluorescence, TAMRA-labeled TCR probe | T-cell receptor (TCR) | inhibition, % at 9.4 µM | 0.37% of 360,000 active | AID 651800, 2012;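 note: recombinant mutant TCR 2C K166C tagged with TAMRA read by polarization; 0% = receptor in buffer alone and 100% = receptor with positive control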
ABHD4 inh: ABHD4 inhibitors, primary screen, biochemical, fluorescence polarization, mouse; inhibition, % at 8.92 µM; (Lyso)-N-acylphosphatidylethanolamine lipase (Mus musculus), Q8VD66; purified mABHD4, FP-Rh probe fluorescence polarization; 0.54% of 370,000 active;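 active = inhibition exceeding the mean over every tested compound plus 3 SD, cut at about 30% in these data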;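 note: 0% = plate median of compound wells and 100% = S159A mutant with DMSO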
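Assay system: wild-type mouse ABHD4 protein; compound: single nominal dose of 8.92 µM, 0.89% DMSO final; schedule: 45 min + 60 min at 25 °C; measured by: FP readout, ex 525 nm / em 598 nm; evaluation: % inhibition of FP-Rh probe binding versus controls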
Tn6 DDE FP: inhibitors of Tn6 peptide binding to fibrin DD(E), primary screen, biochemical, fluorescence polarization, human fibrin, Tn6 probe. Fibrinogen beta chain (Homo sapiens), P02675. Fibrin DD(E) TRITC-Tn6 fluorescence polarization displacement. inhibition, % at 8.3 µM. 0.21% of 370,000 active. AID 720509, 2013;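 active = inhibition above a per-campaign cutoff: mean of compounds within control limits plus 3 SD, cut at about 15% in these data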;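 note: 0% = median of all compound wells on the plate and 100% = blocking peptide control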
BSA TAMRA ctr: compounds interfering with TAMRA-BSA probe, counter-screen for TCR-CD3 interaction inhibitor project, biochemical, fluorescence, TAMRA-labeled BSA. shares compounds with TCR CD3 inh. TAMRA-labeled BSA probe fluorescence counterscreen. inhibition, % at 9.4 µM. 10% of 1,200 active; in the data active = inhibition above about 23%;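 note: 0% = buffer low control and 100% = reference high control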
TCR-CD3 inh conf: TCR-CD3 interaction inhibitors, retest, confirmation, biochemical, fluorescence, TAMRA-labeled TCR probe. shares compounds with TCR CD3 inh. 48% of 1,200 active. inhibition, % at 9.4 µM. AID 652036, 2013. TAMRA-labeled TCR probe fluorescence binding assay
* hit, by the source's call; nt = no result given. The list is not random: actives were taken first. Their share in the collection is about 1.8%. Cut-off read from the data, not from the text of the source, unless noted: active = inhibition above about 19%; inactive = the rest.

SMILES | HTRA1 inhibitor | DDE Tn7 FP inh | SIAE primary | TCR CD3 inh | ABHD4 inh | Tn6 DDE FP | BSA TAMRA ctr | TCR-CD3 inh conf
COc1cccc(C(=O)Nc2cc3c(cc2N2CCCC2)n(C)c(=O)n3C)c1 | 6.7 | -5.9 | 2.6 | -0.9 | 7.8 | -3.3 | nt | nt
CNc1c(NS(=O)(=O)c2ccc(Cl)cc2)c(=O)oc2ccccc12 | -5.8 | 4.8 | -5.6 | -0.3 | -2.0 | 3.7 | nt | nt
Cc1ccc(S(=O)(=O)Nc2ccccc2F)cc1C(=O)NNC(=O)c1ccccc1O | 26.4 | 7.0 | 5.6 | 19.1* | 4.9 | 0.7 | 12.0 | 25.2*
C[C@@H]1CN([C@H](C)CO)C(=O)c2cc(NC(=O)Nc3ccc(C(F)(F)F)cc3)ccc2O[C@H]1CN(C)S(=O)(=O)c1ccc(Cl)cc1 | -88.7 | 0.0 | -159.1 | 54.3* | -99.4 | 43.6* | 24.5* | 52.3*
O=C(OCc1ccccc1)c1ccc(Br)o1 | -0.8 | 5.2 | 1.5 | 48.2* | -2.6 | 2.6 | -0.2 | -0.6
COc1ccc(/C=N/NC(=O)c2nnn(-c3nonc3N)c2-c2cccc(OC)c2)cc1 | -11.2 | 9.4 | -7.9 | -8.1 | -5.2 | 0.8 | nt | nt
C/C(=N\Nc1nc2ccccc2[nH]1)c1ccc2c(c1)OCO2 | 19.2 | 0.8 | 10.1 | 6.0 | 24.0 | -7.6 | nt | nt
COC(=O)C1CN(Cc2ccc(OC)cc2)CCS(=O)(=O)N1Cc1cn(CCOC(C)=O)nn1 (configuration not stated) | nt | -10.7 | 5.0 | nt | 7.3 | -4.0 | nt | nt
COc1ccc(NC(=O)NNC(=O)c2cc3ccccc3cc2O)cc1 | 0.8 | -1.0 | 5.4 | 24.7* | -2.4 | -3.2 | -8.1 | 22.1*
O=C(O)C1CC=CCC1C(=O)N1CCN(c2nc(-c3ccccc3Cl)c3cc(Br)ccc3n2)CC1 (configuration not stated) | -27.4 | -2.5 | 6.3 | 51.8* | 16.6 | -5.0 | -0.5 | 0.6
CC(C)C(=O)N1CCC(Oc2cccnc2)CC1 | nt | -2.9 | 4.3 | nt | 3.6 | -6.4 | nt | nt
O=C(c1ccc2nc(-c3ccco3)c(-c3ccco3)nc2c1)N1CCN(c2ncccn2)CC1 | 22.2 | 2.9 | 35.5* | 29.3* | 32.6* | -5.7 | -0.9 | 24.8*
C=CCN1C(=O)[C@@H](CC(=O)NCC2CCCCC2)[C@]2(C(=O)OCC)CCCCC/C=C/12 | nt | 0.4 | 9.5 | nt | -2.8 | -6.6 | nt | nt
O=C(O)c1ccc(/C=N/O)cc1 | 3.6 | 1.6 | 2.5 | 19.3* | 1.4 | -2.2 | 1.0 | 1.3
CC(=O)c1ccc(S(=O)(=O)Nc2cccc(-n3cnnn3)c2)cc1 | -5.0 | -7.7 | 1.4 | 20.3* | -12.0 | 1.4 | 3.9 | 12.3
O=C(NNC(=O)c1cc2ccccc2cc1O)Nc1ccc(Br)cc1 | 10.4 | -3.1 | 15.9 | 22.9* | 5.7 | -5.4 | -10.8 | 21.6*
Cc1nn2c(-c3cccc(NC(=O)c4ccco4)c3)nnc2c2ccccc12 | -32.8 | -0.1 | -41.3 | 19.6* | -19.9 | 12.1 | 0.3 | 8.6
COc1ccc(CCNC(=O)C(=O)NCC2OCCN2S(=O)(=O)c2ccc(OC)cc2)cc1 (configuration not stated) | -7.1 | -2.8 | 1.5 | 49.1* | 7.5 | 7.0 | -2.5 | 6.6
OC(c1ccccc1)(c1ccccc1)C1CCN(CCCOc2ccc(OC(F)(F)F)cc2)CC1 | nt | -6.1 | -5.2 | nt | 12.6 | -1.6 | nt | nt
N#Cc1cc(F)cc(OCCCN2CCC(C(O)(c3ccccc3)c3ccccc3)CC2)c1 | nt | 3.1 | -1.6 | -0.8 | 3.5 | -2.0 | nt | nt
C=CCn1c(C)cc(-c2csc(NC(=O)CCc3nc4ccccc4c(=O)[nH]3)n2)c1C | -2.9 | 4.8 | 6.4 | 24.6* | -2.2 | -8.5 | -3.5 | -1.1
COC(=O)[C@@H]1[C@H](O[Si](C)(C)C(C)(C)C)C2OC2C[C@H]1S(=O)(=O)c1ccccc1 (some centres not stated) | nt | 9.9 | -4.8 | nt | 1.1 | 1.8 | nt | nt
CCN(CC)C(=O)CSc1ncnc2c(-c3cccs3)nsc12 | -31.8 | -2.9 | -4.9 | 19.9* | 4.6 | 2.2 | -4.1 | 11.5
COc1ccc(OCc2cc(C(=O)N[C@H]3CCCCNC3=O)no2)c(Cl)c1 | 0.9 | -1.9 | 1.8 | 21.4* | -1.5 | 10.0 | 0.7 | -0.1
COc1ccccc1N(C)S(=O)(=O)c1ccc(C(=O)OCC(=O)c2c[nH]c3ccccc23)cc1 | -4.4 | 1.5 | -18.6 | 19.9* | -21.7 | 6.8 | 0.8 | 0.0
SMILES | HTRA1 inhibitor | DDE Tn7 FP inh | SIAE primary | TCR CD3 inh | ABHD4 inh | Tn6 DDE FP | BSA TAMRA ctr | TCR-CD3 inh conf
COc1ccccc1NC(=O)CSc1sc2c(O)cc(=O)[nH]c2c1C#N | -25.6 | -3.0 | -26.5 | 13.2 | -9.6 | -3.7 | nt | nt
O=C(OCCN1CCN(C2CN(Cc3cn(Cc4ccc([N+](=O)[O-])cc4)nn3)S(=O)(=O)C2)CC1)c1cc2ccccc2o1 (configuration not stated) | nt | -0.2 | -1.1 | nt | 8.5 | -1.2 | nt | nt
CCCn1cc(SCC(=O)NCc2ccco2)c2ccccc21 | 9.2 | -2.6 | 1.4 | 1.4 | -6.7 | 1.4 | nt | nt
COc1ccc(C(=O)NNC(=S)NC(=O)/C=C/c2cccs2)cc1 | -1.0 | -3.4 | -5.3 | 24.6* | 2.0 | -9.4 | -1.4 | 12.1
CCN(CC)C(=O)CC[C@H]1CC[C@]2(CCCN(C(=O)C(C)(C)C)C2)O1 | nt | 1.4 | 4.4 | nt | 1.3 | 2.7 | nt | nt
COc1ccc(Cl)cc1C(=O)NC(=S)Nc1cc(-c2nc3ccccc3[nH]2)ccc1C | -108.0 | 6.8 | -117.4 | 46.7* | -71.5 | -8.5 | -3.6 | 3.2
CC1CCN(S(=O)(=O)c2ccc(NC(=O)Cn3nnc(-c4ccccc4F)n3)cc2)CC1 | -37.8 | 2.5 | -52.5 | 19.7* | -6.5 | 1.8 | 8.9 | 23.7*
O=c1[nH]c(=S)[nH]c2c1C(c1ccc(Br)cc1)c1c([nH]c(=S)[nH]c1=O)O2 | -43.9 | 4.6 | -144.9 | 22.3* | -31.6 | -8.2 | -6.7 | 18.0
COc1cccc(C(NC(C)=O)c2nc(-c3cccc4cccnc34)cs2)c1 (configuration not stated) | nt | -3.6 | 0.6 | -0.1 | -5.3 | 1.2 | nt | nt
Cc1ccc(OCc2nnc(SCC(=O)c3ccc4ccccc4c3)n2-c2ccc(Cl)cc2)cc1 | nt | 0.5 | -1.8 | nt | -7.8 | -1.9 | nt | nt
COc1ccc(/C(C)=N/NC(=O)c2cccc(S(=O)(=O)N3CCCC3)c2)c(O)c1 | 16.1 | 1.8 | 15.3 | 33.6* | 15.8 | 2.4 | -17.1 | 19.5*
C=CCn1c(SCC(=O)Nc2ccccc2-c2ccccc2)nnc1-c1ccccc1 | nt | -3.5 | -11.8 | nt | -9.0 | -9.4 | nt | nt
